The values below come from ChEMBL document CHEMBL3822382 (Eur J Med Chem, 2016).

Series [1] is described as follows: Growth inhibition of human KB-V1/Vbl cells after 24 hrs by MTT assay. The format is functional. Summed up:
(§1)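 Cells seeded at 5000/well (Ea.hy926 10,000/well) and exposed for 24 h to dilution series of 100 µM–5 pM, with DMSO as solvent control. MTT (0.5 mg/mL final) for 2 h. Formazan dissolved in SDS/acetic acid/DMSO and read at 570 nm against a 630 nm background. Viability taken relative to DMSO controls; IC50 from dose–response curves, mean of four independent experiments.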

A short description of series [2]: Growth inhibition of human 518A2 cells after 72 hrs by MTT assay. In kind it is functional, cell-based. The note with it: 518A2, 72 h. Summed up:
(§2)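 5000 cells/well exposed for 72 h to dilution series of 100 µM–5 pM, with DMSO as solvent control. MTT 0.5 mg/mL final for 2 h, absorbance at 570/630 nm. Percentage viable cells taken versus DMSO controls; IC50 from dose–response curves, mean of four independent experiments.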

Series [3] can be described thus: Growth inhibition of human MCF7/Topo cells after 24 hrs by MTT assay. The format is functional, cell-based. In short, it runs like this: as §1
The subject of series [4] is HT-29. The series can be described thus: Growth inhibition of combretastatin A-4 resistant human HT-29 cells after 24 hrs by MTT assay. The format is functional, cell-based. The note with it: HT-29, 24 h. Summed up:
as §1

For series [5], the system named is HT-29. Put plainly: Growth inhibition of combretastatin A-4 resistant human HT-29 cells after 72 hrs by MTT assay. The note with it: HT-29, 72 h. In kind it is functional, cell-based. In short, it runs like this: as §2
(In general: Tetrazolium dyes change colour on reduction, which living cells bring about.)

Series [6] can be described thus: Growth inhibition of human 518A2 cells after 24 hrs by MTT assay. In kind it is functional, cell-based. The note with it: 518A2, 24 h. In short, it runs like this:
as §1

A short description of series [7]: Growth inhibition of human MCF7/Topo cells after 72 hrs by MTT assay. In kind it is functional, cell-based. Summed up:
(§3)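 MTT assay: cells seeded at 5000/well (MCF-7/Topo) or 10,000/well (Ea.hy926), then given dilution series (100 µM–5 pM) or DMSO for 72 h. MTT was added at 0.5 mg/mL final for 2 h, formazan dissolved in SDS/acetic acid/DMSO, and absorbance read at 570 nm with 630 nm background. Viability was set relative to DMSO controls, and IC50 taken as the mean of at least three experiments ± S.D.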

The nature of series [8]: Growth inhibition of p53 null human HCT116 cells after 72 hrs by MTT assay. The note with it: HCT-116, 72 h. In kind it is functional, cell-based. In short, it runs like this:
(§4)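 HCT-116 cells, p53 wild-type or p53-/-, seeded at 5000/well and treated 72 h with dilution series (100 µM–5 pM) or DMSO. MTT 0.5 mg/mL for 2 h, absorbance at 570/630 nm. Viability relative to DMSO controls; IC50 from dose–response curves, mean of three independent experiments ± S.D.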

Series [9] can be described thus: Cytotoxicity against fertilized white leghorn chicken embryos in CAM model assessed as lethality at 5 nmol after 24 hrs relative to control. In kind it is organism-based, Gallus gallus. The note with it: in vivo. Summed up: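 Day-5 fertilized eggs (37 °C, 50-60% humidity) windowed, with 6 mm silicon rings placed on CAM vessels and incubated a further 24 h. Compound diluted to 500 µM in PBS and pipetted inside the ring (10 µL = 5 nmol); DMSO control. Vessel changes documented by stereomicroscopy at 0, 12 and 24 h.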

The test system of series [10] is HT-29. The series can be described thus: Cell cycle arrest in combretastatin A-4 resistant human HT-29 cells assessed as accumulation at G1 phase at 5 uM after 24 hrs by propidium iodide staining-based flow cytometry (reference value: 68.1 +/- 0.3%). The format is functional. In short, it runs like this: (§5)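 HT-29 cells (200,000/well) were treated 24 h with 100 nM indole, 5 μM CA-4 or DMSO. Cells were trypsinized, fixed in 4% formaldehyde (20 min, RT) and permeabilized in 90% ice-cold methanol (30 min). They were immunostained with anti-phospho-histone H3 (Ser10) (5 μg/mL, 37 °C, 1 h) plus an AlexaFluor-488 secondary, then stained with PI/RNase (30 min, 37 °C). Flow cytometry of 10,000 single cells assigned G1/S/G2/M.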
A general note: In flow cytometry, cells or beads pass a laser one at a time.

The subject of series [11] is HT-29. Put plainly: Cell cycle arrest in combretastatin A-4 resistant human HT-29 cells assessed as accumulation at S phase at 5 uM after 24 hrs by propidium iodide staining-based flow cytometry (reference value: 13.7 +/- 0.3%). In kind it is functional. Summed up: as §5
In series [12] the test system is HT-29. Put plainly: Cell cycle arrest in combretastatin A-4 resistant human HT-29 cells assessed as mitotic cells at 5 uM after 24 hrs by propidium iodide/immunostaining method (reference value: 3.1 to 3.2%). In kind it is functional. In short, it runs like this:
as §5

Series [13] relates to EA.hy 926. Put plainly: Antivascular activity in human EAhy926 cells assessed as disruption of preformed blood vessel lke network at 100 nM after 16 hrs by matrigel based tube formation assay. The format is functional, cell-based. In short, it runs like this:
(§6)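 Ea.hy926 cells (100,000/well) were seeded on Matrigel-coated coverslips and allowed 12 h to form vessel-like networks. Test agent (CA-4 100 nM; indoles 250 nM) or DMSO was then added for 16 h, and networks were documented by light microscopy. Viability was checked by 2 h MTT (0.5 mg/mL) relative to DMSO controls.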

The nature of series [14]: Growth inhibition of primary chicken fibroblasts after 48 hrs by MTT assay. In kind it is cell-based. The note with it: Gallus gallus, Fibroblast. In short, it runs like this:
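Chicken heart fibroblasts explanted from 10-day-old embryos, seeded at 10,000/well; cardiomyocytes seeded at 20,000/well. Dilution series given for 48 h, DMSO as control. MTT 0.5 mg/mL for 2 h, absorbance at 570/630 nm. Viability versus DMSO controls; IC50 from dose–response curves, mean of three independent experiments.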

Series [15] is described as follows: Growth inhibition of human EAhy926 cells after 72 hrs by MTT assay. The note with it: EA.hy 926, 72 h. In kind it is cell-based. Summed up:
as §3

Series [16] in a line: Growth inhibition of human HCT116 cells expressing wild type p53 after 72 hrs by MTT assay. In kind it is functional, cell-based. The note with it: HCT-116, 72 h. In short, it runs like this: as §4
Series [17] concerns HT-29. The series can be described thus: Cell cycle arrest in combretastatin A-4 resistant human HT-29 cells assessed as accumulation at G2 phase at 5 uM after 24 hrs by propidium iodide staining-based flow cytometry (reference value: 15.6 +/- 0.1%). The format is functional. Summed up: as §5
The species named for another series is Sus scrofa. Put plainly: Inhibition of porcine brain alpha/beta tubulin polymerization at 5 uM measured every 20 sec by microplate reader analysis.
Series [18] can be described thus: Cytotoxicity against human EAhy926 cells assessed as cell viability at 100 nM after 16 hrs by MTT assay relative to control. The format is cell-based, EA.hy 926. The note with it: read-out: Activity. In short, it runs like this: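 Ea.hy926 cells (100,000/well) seeded on Matrigel-coated coverslips and left 12 h to form networks, then exposed to compound for 16 h. Viability was read by 2 h MTT (0.5 mg/mL) and absorbance of the formazan, expressed relative to DMSO controls.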

The subject of series [19] is EA.hy 926. The series can be described thus: Antivascular activity in human EAhy926 cells assessed as change in cell morphology from stretched to rounded form at 100 nM after 16 hrs by matrigel based tube formation assay. In kind it is functional. Summed up: as §6
The test system of series [20] is EA.hy 926. The series can be described thus: Antivascular activity in human EAhy926 cells assessed as induction of retraction of cells to nodes at 100 nM after 16 hrs by light microscopic analysis. The format is functional, cell-based. In short, it runs like this:
as §6

Series [21] can be described thus: Cell cycle arrest in human 518A2 cells assessed as accumulation at G1 phase at 200 nM after 24 hrs by propidium iodide staining-based flow cytometry (reference value: 49.5%). In kind it is functional.
Series [22] can be described thus: Cell cycle arrest in human 518A2 cells assessed as apoptotic index ratio at 200 nM after 24 hrs by propidium iodide staining-based flow cytometry relative to control. The format is functional.
Series [23] is described as follows: Cell cycle arrest in human 518A2 cells assessed as G2/M index ratio at 200 nM after 24 hrs by propidium iodide staining-based flow cytometry relative to control. In kind it is functional.
Series [24] is described as follows: Cell cycle arrest in human 518A2 cells assessed as accumulation at G2/M phase at 200 nM after 24 hrs by propidium iodide staining-based flow cytometry (reference value: 26.3%). The format is functional.
Series [25] is described as follows: Cell cycle arrest in human 518A2 cells assessed as accumulation at S phase at 200 nM after 24 hrs by propidium iodide staining-based flow cytometry (reference value: 20.4%). The format is functional.
Series [26] in a line: Cell cycle arrest in human 518A2 cells assessed as accumulation at subG1 phase at 200 nM after 24 hrs by propidium iodide staining-based flow cytometry (reference value: 3.8%). The format is functional.

By IC50 is commonly meant the concentration at which inhibition is half-maximal. Read a low IC50 as higher potency. The mortality is the share of the test organisms that died.

Active and inactive are the calls of the source. The calls are words filed in the database; no cut-off is given here.

Regarding `COc1cc(-c2ncn(C)c2-c2ccc3c(c2)c(Cl)cn3C)cc(I)c1OC`, the IC50 in series [1] was 49.8 nM; in series [2], 35.7 nM; in [3], 53.3 nM; with HT-29 [4], 35.1 nM; with HT-29 [5], 39.7 nM; in [6], 56.7 nM.

`CCn1c(Cl)c(Cl)c2cc(-c3c(-c4cc(Br)c(OC)c(OC)c4)ncn3C)ccc21`: the IC50 is above 1000 nM in series [1]; 767 nM in series [2]; 489 nM in series [3]; above 1000 nM with HT-29 [4]; 793 nM in the series with HT-29 [5]; above 1000 nM in [6].

With `COc1ccc(/C=C\c2cc(OC)c(OC)c(OC)c2)cc1O` [COMBRETASTATIN A4], the IC50 in series [7] is 154 nM; in [8] it was 3.4 nM; in series [14], 5480 nM; in [15] it was 11 nM; in series [16], 2.6 nM; in the series with HT-29 [5] it was above 5000 nM. Further, the mortality at 24 h in series [9] worked out at 60%. Besides, the Activity in the series on HT-29 [10] is 51.4%; in the series on HT-29 [11] it was 18.6%; in the series on HT-29 [12] it was 10.2%; in the series on HT-29 [17], 18.2%. For the same compound, the outcome with EA.hy 926 [13], in the series with EA.hy 926 [19] and in the series with EA.hy 926 [20] was Active. In addition, in the series listed under Sus scrofa, the inhibition result was “Active”. The viability at 16 h, 0.1 µM in [18] was above 90%.

As to `COc1cc(-c2ncn(C)c2-c2ccc3c(c2)c(Cl)cn3C)cc(Cl)c1OC`, the half-inhibitory concentration (IC50) in series [1] is 37.9 nM; in [2], 32.4 nM; in series [3], 26.9 nM; in the series on HT-29 [4], 33.7 nM; with HT-29 [5] it was 31.4 nM; in [6] it was 174 nM.

For the compound `COc1cc(-c2ncn(C)c2-c2ccc3c(c2)c(Cl)c(Cl)n3C)cc(Br)c1OC`, the IC50 in series [1] worked out at 456 nM; in series [2], 223 nM; in [3], 208 nM; in the series with HT-29 [4], 903 nM; in the series with HT-29 [5], 223 nM; in series [6], 292 nM.

Turning to `CCn1cc(Cl)c2cc(-c3c(-c4cc(I)c(OC)c(OC)c4)ncn3C)ccc21`, the IC50 in series [1] amounted to 83.2 nM; in series [2], 168 nM; in series [3], 81.2 nM; in the series on HT-29 [4], 482 nM; with HT-29 [5], 178 nM; in [6], 211 nM.

In the case of `CCn1cc(Cl)c2cc(-c3c(-c4cc(OC)c(OC)c(OC)c4)ncn3C)ccc21`, the IC50 in series [1] turned out to be 33.2 nM; in [2] it was 33 nM; in series [3] it was 30.2 nM; in the series on HT-29 [4], 75.8 nM; in the series with HT-29 [5] it was 43.4 nM; in series [6], 739 nM.

As for `CCn1cc(Cl)c2cc(-c3c(-c4cc(Br)c(OC)c(OC)c4)ncn3C)ccc21`, the Activity amounted to 39.7% in series [21], 35.2% in series [24], 17.4% in [25] and 7.8% in [26]. Also, the IC50 stood at 48.4 nM in series [1]; 82 nM in [2]; 91.3 nM in series [3]; 246 nM in the series on HT-29 [4]; 116 nM in the series on HT-29 [5]; 216 nM in series [6]. In addition, the Ratio in series [22] came to 5.1; in [23] it was 1.7.
